Assay results published in ChEMBL document CHEMBL1153728, “Quercetin reduces inflammatory pain: inhibition of oxidative stress and cytokine production” (2009).
Activity calls are given as the source filed them.

Columns and labels:
[1] = system: Mus musculus; assay: Antinociceptive activity in Swiss mouse assessed as inhibition of carrageenan-induced mechanical hypernociception at 100 mg/kg, ip dosed 3 hrs before carrageenan challenge measured after 3 hrs by electronic pressure-meter test; type: functional, organism-based; design: dose 100 mg/kg
How it was run: (§1)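 Male Swiss mice given 100 mg/kg ip at 12, 6, 3 h or 30 min before intraplantar carrageenin (100 µg/paw). Mechanical withdrawal threshold by electronic pressure-meter (mean of three readings) at 1, 3 and 5 h after stimulus, expressed as change from baseline.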

[2] = system: Mus musculus; assay: Antinociceptive activity against formalin-induced pain in Swiss mouse assessed as inhibition of paw licking response during second phase at 100 mg/kg, ip dosed 30 mins before formalin challenge measured for 0 to 30 mins; type: functional, organism-based; design: dose 100 mg/kg
How it was run: (§2)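 Male Swiss mice dosed ip (100 mg/kg, vehicle 20% Tween 80 in saline) 30 min before intraplantar formalin 0.1% (25 µL). Paw flinches and licking time counted 0-30 min in 5-min intervals, separating first and second phases; n = 6.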

[3] = system: Mus musculus; assay: Inhibition of CXCL1-induced neutrophil recruitment in Swiss mouse subcutaneous plantar tissue assessed as myeloperoxidase activity at 100 mg/kg, ip dosed 30 mins before CXCL1 challenge measured after 3 hrs by spectrophotometry; type: functional, organism-based; design: dose 100 mg/kg
How it was run: (§3)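 Mice given ip 100 mg/kg 30 min before intraplantar carrageenin (100 µg/paw), TNFα (300 pg/paw) or CXCL1 (20 ng/paw). Plantar tissue taken 3 h later into 50 mM K2HPO4 pH 6.0 with 0.5% HTAB, homogenized, centrifuged. Supernatant read with o-dianisidine/H2O2 at 450 nm, compared to neutrophil standard curve.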

[4] = system: Mus musculus; assay: Antinociceptive activity in Swiss mouse assessed as inhibition of CXCL1-induced mechanical hypernociception at 100 mg/kg, ip dosed 30 mins before CXCL1 challenge measured after 3 hrs by electronic pressure-meter test; type: functional; conditions: route intraperitoneal
[5] = system: Mus musculus; assay: Antinociceptive activity in ip dosed Swiss mouse assessed as inhibition of phenyl-p-benzoquinone-induced writhing response administered 30 mins before phenyl-p-benzoquinone challenge measured for 20 mins; type: functional, organism-based
How it was run: (§4)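 Male Swiss mice pretreated ip (3-100 mg/kg) 30 min before ip acetic acid 0.6% v/v (10 mL/kg) or phenyl-p-benzoquinone 1890 µg/kg in 2% DMSO/saline. Cumulative writhing score counted over 20 min; n = 7.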

[6] = system: Mus musculus; assay: Antinociceptive activity in Swiss mouse assessed as inhibition of TNF-alpha-induced mechanical hypernociception at 100 mg/kg, ip dosed 30 mins before TNFalpha challenge measured after 3 hrs by electronic pressure-meter test; type: functional; conditions: route intraperitoneal
[7] = system: Mus musculus; assay: Inhibition of carrageenan-induced neutrophil recruitment in Swiss mouse subcutaneous plantar tissue assessed as myeloperoxidase activity at 100 mg/kg, ip dosed 30 mins before carrageenan challenge measured after 3 hrs by spectrophotometry; type: functional, organism-based; design: dose 100 mg/kg; how it was run: as §3
[8] = system: Mus musculus; assay: Antinociceptive activity in Swiss mouse assessed as inhibition of carrageenan-induced mechanical hypernociception at 3 to 100 mg/kg, ip administered 30 mins before carrageenan challenge measured after 3 hrs by electronic pressure-meter test; type: functional; conditions: dose mg/kg 3-100; route intraperitoneal
How it was run: (§5)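 Male Swiss mice dosed ip (3-100 mg/kg) or po (30-300 mg/kg) in 20% Tween 80/saline 30 min before intraplantar carrageenin (100 µg/paw). Pressure-meter withdrawal threshold (average of three readings) before and 3 h after; Δ threshold in g; n = 5; one-way ANOVA with Tukey test.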

[9] = system: Mus musculus; assay: Antinociceptive activity in Swiss mouse assessed as inhibition of dopamine-induced mechanical hypernociception at 100 mg/kg, ip dosed 30 mins before dopamine challenge measured after 3 hrs by electronic pressure-meter test; type: functional, organism-based; design: dose 100 mg/kg
[10] = system: Mus musculus; assay: Analgesic activity in Swiss mouse assessed as reaction time taken to jump or lick paw at 8 mg/kg, ip after 30 mins of administration by hot plate test; type: functional, organism-based; design: dose 8 mg/kg
How it was run: (§6)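 Male Swiss mice (25-30 g) placed in glass cylinder on hot plate at 55 °C. Two control latencies taken at least 10 min apart; latency rechecked 30 and 60 min after ip dosing. Endpoint is jumping or paw licking, 30 s cutoff.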

[11] = system: Mus musculus; assay: Antiinflammatory activity in Swiss mouse assessed as inhibition of carrageenan-induced paw edema at 100 mg/kg, ip dosed 30 mins before carrageenan challenge measured after 0.5 to 3 hrs; type: functional, organism-based; design: dose 100 mg/kg
How it was run: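 Male Swiss mice; ip pretreatment 30 min before intraplantar carrageenin (100 µg/paw). Paw measured with calliper before and at 30, 60, 120, 180 min after stimulus; edema = VT minus Vo per mouse.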

[12] = system: Mus musculus; assay: Analgesic activity in Swiss mouse assessed as reaction time taken to jump or lick paw at 100 mg/kg, ip after 60 mins of administration by hot plate test; type: functional, organism-based; design: dose 100 mg/kg; how it was run: as §6
[13] = system: Mus musculus; assay: Antinociceptive activity in Swiss mouse assessed as inhibition of carrageenan-induced mechanical hypernociception at 300 mg/kg, po dosed 30 mins before carrageenan challenge measured after 3 hrs by electronic pressure-meter test; type: functional; how it was run: as §5
[14] = system: Mus musculus; assay: Antinociceptive activity against formalin-induced pain in Swiss mouse assessed as inhibition of hind paw flinching response during second phase of response at 100 mg/kg, ip dosed 30 mins before formalin challenge measured for 0 to 30 mins; type: functional, organism-based; design: dose 100 mg/kg; how it was run: as §2
[15] = system: Mus musculus; assay: Inhibition of TNF-alpha-induced neutrophil recruitment in Swiss mouse subcutaneous plantar tissue assessed as myeloperoxidase activity at 100 mg/kg, ip dosed 30 mins before TNFalpha challenge measured after 3 hrs by spectrophotometry; type: functional, organism-based; design: dose 100 mg/kg; how it was run: as §3
[16] = system: Mus musculus; assay: Antinociceptive activity in ip dosed Swiss mouse assessed as inhibition of carrageenan-induced mechanical hypernociception administered 30 mins before carrageenan challenge measured after 3 hrs by electronic pressure-meter test; type: functional, organism-based; how it was run: as §5
[17] = system: Mus musculus; assay: Analgesic activity in Swiss mouse assessed as reaction time taken to jump or lick paw at 8 mg/kg, ip after 60 mins of administration by hot plate test; type: functional, organism-based; design: dose 8 mg/kg; how it was run: as §6
[18] = system: Mus musculus; assay: Analgesic activity in Swiss mouse assessed as reaction time taken to jump or lick paw at 100 mg/kg, ip after 30 mins of administration by hot plate test; type: functional, organism-based; design: dose 100 mg/kg; how it was run: as §6
[19] = system: Mus musculus; assay: Antinociceptive activity in Swiss mouse assessed as inhibition of carrageenan-induced mechanical hypernociception at 100 mg/kg, ip dosed 30 mins before carrageenan challenge measured after 1 to 5 hrs by electronic pressure-meter test; type: functional, organism-based; design: dose 100 mg/kg; how it was run: as §1
[20] = system: Mus musculus; assay: Muscle relaxant activity in Swiss mouse assessed as motor response at 100 mg/kg, ip after 3 hrs 30 mins by rotarod test; type: functional, organism-based; design: dose 100 mg/kg
[21] = system: Mus musculus; assay: Antioxidant activity in ip dosed Swiss mouse assessed as inhibition of carrageenan-induced reduction in GSH level dosed 30 mins before carrageenan challenge measured after 3 hrs by fluorescence spectrophotometry; type: functional, organism-based
How it was run: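 Swiss mice dosed ip 10-100 mg/kg 30 min before intraplantar carrageenin (100 µg/paw) or saline. Plantar skin from five mice pooled 3 h later, homogenized in 100 mM NaH2PO4 pH 8.0/5 mM EGTA, TCA-precipitated. Supernatant reacted with OPT 15 min, fluorescence ex 350/em 420 nm against 0-40 µM GSH standard, in triplicate.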

[22] = system: Mus musculus; assay: Inhibition of carrageenan-induced IL1-beta production in Swiss mouse subcutaneous plantar tissue at 100 mg/kg, ip dosed 30 mins before carrageenan challenge measured after 3 hrs by ELISA; type: functional; conditions: sc
How it was run: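 Mice dosed ip 100 mg/kg 30 min before intraplantar carrageenin (100 µg/paw). Paw skin removed 3 h later under terminal anesthesia, homogenized in protease-inhibitor buffer. IL-1β measured by ELISA as pg/paw, with saline-injected controls; n = 5.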

[23] = system: Mus musculus; assay: Antinociceptive activity in Swiss mouse assessed as inhibition of PGE2-induced mechanical hypernociception at 100 mg/kg, ip dosed 30 mins before PGE2 challenge measured after 3 hrs by electronic pressure-meter test; type: functional, organism-based; design: dose 100 mg/kg
[24] = system: Mus musculus; assay: Antinociceptive activity in ip dosed Swiss mouse assessed as inhibition of acetic acid-induced writhing response administered 30 mins before acetic acid challenge measured for 20 mins; type: functional, organism-based; how it was run: as §4

O=c1c(O)c(-c2ccc(O)c(O)c2)oc2cc(O)cc(O)c12 [QUERCETIN]
inactive: Activity [3] | Activity [7] | Activity [9] | Activity [12] | Activity [15] | Activity [18] | Activity [20] | Activity [23]
43%: inhibition in vivo at 100 mg/kg [4]
51%: inhibition in vivo at 100 mg/kg [6]
55%: inhibition in vivo at 300 mg/kg [13]
59%: inhibition (INH) [8]
active: inhibition [1] | Activity [2] | inhibition [5] Dose-dependent effect | Activity [10] | inhibition [11] | Activity [14] | inhibition [16] Dose-dependent effect | Activity [17] | inhibition [19] | inhibition [21] Dose-dependent effect | inhibition [24] Dose-dependent effect
36%: inhibition in vivo at 100 mg/kg [22]
